# Only some compounds are listed: those with a hit (about 2.3% of all), similar ones and a draw of the others.
# HSP90 refold inh: blocks HSP90-mediated luciferase refolding in reticulocyte lysate. Rabbit reticulocyte lysate, luciferase refolding luminescence, 3 h. inhibition, % at 5.6 µM. actives 0.91% (n = 290,000). AID 1789;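 active means inhibition above the screen-wide mean plus 3 SD, computed separately per campaign, cut at about 16% in these data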;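 further: 0% = DMSO wells and 100% = 60 µM geldanamycin wells; inhibitors lower the luminescence because luciferase stays unfolded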
# STAT3 activator: increases IL-6 driven STAT3 reporter signal; actives 0.91% (n = 190,000); activation (% of control), % at 5.6 µM; U3A cells, IL-6 STAT3-luciferase reporter, luminescence; 100% = signal with IL-6 EC80 alone;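 active means activation above the screen-wide mean of compound activation plus 3 SD, cut at about 130% in these data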;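 further: 0% = background luminescence of wells with medium and substrate only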
#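 Test system: Human STAT1-deficient U3A cells with stable STAT3-luciferase reporter | Also added: Interleukin-6, 33 ng/mL | Timing: Compound pre-incubation 1 h before IL-6, then 6 h stimulation at 37 °C | Technique: Luciferase reporter luminescence | Read-out: Percent of IL-6-only median luminescence | Benchmarks: IL-6-only wells as 100% reference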
# TRAIL sens C8: caspase-8 TRAIL sensitization | inhibition (viability loss, TRAIL sensitization), % at 10 µM | NB7+C8 cells + TRAIL, ATPlite viability luminescence | actives 1% (n = 360,000) | AID 624354;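 active means compounds causing at least 50% loss of cell viability in the single-dose screen, relative to plate controls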
# STAT1 blocker: STAT1 signaling inhibition; inhibition, % at 5.5 µM; actives 0.35% (n = 200,000); NIH 3T3 STAT1-luciferase reporter, IFN-gamma, luminescence;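 active means inhibition above a set limit, the mean inhibition across all tested compounds plus 3 SD, cut at about 34% in these data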;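 further: 0% = IFN-gamma with DMSO and 100% = IFN-gamma with 300 µM nifuroxazide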
# STAT3 blocker: inhibitors of IL-6 induced STAT3 signaling. U3A cells, IL-6 STAT3-luciferase reporter, luminescence; host cell line lacks STAT1. inhibition, % at 5.5 µM. actives 0.89% (n = 190,000). AID 862;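 active means inhibition above the mean inhibition across all screened compounds plus 3 SD, cut at about 44% in these data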;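 further: 0% = DMSO only wells and 100% = 100 µM nifuroxazide control wells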
# PPC-1+TRAIL kill: compounds killing PPC-1 cancer cells with TRAIL present (potentiator screen, no TRAIL-free arm) | PPC-1 cells + TRAIL, ATPLite viability luminescence | cell killing (% activity), % at 4 µM or 5 µM | actives 0.41% (n = 220,000);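 active means cell killing above 50% in the first pass at 4 µM, then a duplicate retest at 5 µM averaging 50% or more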;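 further: plate controls were cells with TRAIL plus DMSO for no effect and medium-only wells lacking cells for full effect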
# * hit, by the source's call; · = no result given.
SMILES,HSP90 refold inh,STAT3 activator,TRAIL sens C8,STAT1 blocker,STAT3 blocker,PPC-1+TRAIL kill
C[C@@H]1O[C@@H](O[C@@H]2C=C3CCC4C(CC[C@]5(C)[C@@H](c6ccc(=O)oc6)CC[C@]45O)[C@@]3(C)CC2)[C@H](O)[C@H](O)[C@H]1O (stereo not given in full),·,·,75*,·,·,·
COc1ccc(CC(=O)N2CCN(C)CC2)cc1,3,103,2,0,0,18
CC[C@@]1(O)C(=O)OCc2c1cc1n(c2=O)Cc2cc3ccccc3nc2-1,2,·,·,·,·,49
CN(Cc1c[nH]c2ccccc12)C1CCCCC1,1,120,-5,11,-12,-5
CCCCCN1C(=O)c2ccccc2[C@@]2(C(=O)OCC)Cc3cc(OC)ccc3[C@@H]12,·,·,59*,·,·,·
CCOc1ccc(-c2cc(C(=O)N3CCC4(CC3)OCCO4)c3ccccc3n2)cc1,·,·,71*,·,·,·
COc1ccc(-c2nc3ccccc3c(=O)o2)cc1,-1,90,55*,-7,13,47
Cc1cccc(C)c1NC(=O)CN(C)CC(=O)Nc1ccc(C#N)c(Cl)c1,3,106,-12,5,-3,19
Cc1[nH]nc2ccc(-c3cncc(OC[C@@H](N)Cc4c[nH]c5ccccc45)c3)cc12,·,·,90*,·,·,·
CCOP(=O)(Cc1ccc(C(=O)CC)o1)OCC,-1,·,17,·,·,22
CCOC(=O)[C@]12Cc3cc(OC)ccc3[C@H]1N(C1CCCCC1)C(=O)c1cc(OC)ccc12,·,·,76*,·,·,·
Nc1ncnc2c1ccn2[C@@H]1O[C@H](CO)[C@@H](O)[C@H]1O,·,·,88*,·,·,·
CCN[C@@H](C)Cc1cccc(C(F)(F)F)c1,·,·,-1,·,·,·
CCn1nc(-c2cccs2)nc2c(=O)n(C)c(=O)nc1-2,·,·,95*,·,·,39
CC(=O)OC1C(O)C(C)OC(OC2C(OC(=O)C3CCC4C(C3)OC3(CC(OC(=O)/C=C/c5ccccc5)C(C)CO3)C43CO3)OC(C)C(O)C2OC(C)=O)C1O (stereo not given),·,·,64*,·,·,·
COC(=O)C(O)(c1c(C)[nH]n(-c2ccccc2)c1=O)C(F)(F)F (stereo not given),3,123,-9,7,-26,10
C[n+]1ccc(-c2ccccc2)c2ccccc21,·,·,10,·,·,·
C/C1=C\[C@@H](C)C/C=C/[C@H]2[C@@H]3O[C@]3(C)[C@@H](C)[C@H]3[C@H](Cc4c[nH]c5ccccc45)NC(=O)[C@]32C(=O)/C=C/C(=O)[C@@H]1O,3,·,30,14,·,16
CC(C)CCn1c(=O)c(C(=O)Nc2ccccc2S(N)(=O)=O)c(O)c2ccccc21,-7,113,52*,-3,-14,12
C[C@]12C=CC(=O)C=C1CC[C@@H]1C2CC[C@]2(C)OC(=O)CCC12 (stereo not given in full),9,·,-5,·,·,·
Cc1ccc(-n2c(O)c(/C=N/N3CCOCC3)c(=O)[nH]c2=S)cc1,-1,102,-9,12,4,11
O=[N+]([O-])/C=C/c1c(Cl)cccc1Cl,·,·,71*,·,·,·
CC(C)(C)c1cc([N+](=O)[O-])cc(C(C)(C)C)c1O,-3,52,·,59*,60*,21
COC(=O)C1=C(c2cccc(NC(C)=O)c2)C[C@@H]2CC[C@H]1N2C,·,·,11,·,·,·
O=c1c2ccccc2nc(CSc2ncnc3nc[nH]c23)n1-c1ccc(Cl)c(Cl)c1,-1,99,45,20,6,18
SMILES,HSP90 refold inh,STAT3 activator,TRAIL sens C8,STAT1 blocker,STAT3 blocker,PPC-1+TRAIL kill
CCOC(=O)[C@]12Cc3cc(OC)ccc3[C@H]1N(Cc1ccccc1)C(=O)c1ccccc12,·,·,5,·,·,·
Cc1cccc(C)c1-n1nnnc1C(CCc1ccccc1)N1CCC(n2c(=O)[nH]c3ccccc32)CC1 (stereo not given),·,·,82*,·,·,·
c1ccc2c(CNC3CCCCC3)c[nH]c2c1,2,137*,·,3,-48,-4
CC(C)COC(=O)c1ccccc1C(=O)OCC(C)C,·,·,-9,·,·,8
CN1OC[C@@H]2CN[C@H](c3ccccc3Br)C[C@@H]21,·,·,4,·,·,·
CC(=O)C1CCC2(O)C3CCC4=CC(=O)CCC4(C)C3CCC12C (stereo not given),·,·,-12,·,·,·
CN(C)P(=O)(C(Cl)=C(N1CCCCC1)N1CCCCC1)N(C)C,-1,121,2,1,-18,23
CCOC(=O)[C@]12Cc3cc(C)ccc3[C@H]1N(C(C)C)C(=O)c1ccccc12,·,·,83*,·,·,·
Cc1ccsc1-c1nc(CSCC(=O)N2CCC3(CC2)OCCO3)c(C)o1,1,103,17,-2,0,1
C=CC1CN2CCC1CC2[C@@H](OC(=O)c1ccc(OC)cc1)c1ccnc2ccccc12 (stereo not given in full),4,98,0,4,3,54*
Clc1ccc(C[n+]2c(-c3ccccc3)cc(-c3ccccc3)cc2-c2ccccc2)cc1,·,·,69*,·,·,·
CN(C)c1ccc(/C=C/c2cc[n+](C)c3ccccc23)cc1,2,43,45,26,72*,44
C[N+](C)(C)CC1CCCC(C[N+](C)(C)C)C1=O (stereo not given),·,·,-2,·,·,·
N=c1c2c(n(Cc3ccc(Cl)cc3Cl)c3c1CCC3)CCCC2,6,61,29,25,51*,2
O=C1NCN(c2ccccc2)C12CCN(C(c1cccs1)c1nnnn1C1CCCC1)CC2 (stereo not given),·,·,-3,·,·,·
CC1=CC2OC3CC4OC(=O)C=CC=CC(=O)OCCC(C)C(O)C(=O)OCC2(CC1O)C4(C)C31CO1 (stereo not given),·,·,72*,·,·,·
CCc1ccc(N2C(=O)NC(=O)/C(=C/c3cccn3CCOc3ccc(C(C)CC)cc3)C2=O)cc1 (stereo not given),29*,74,6,-10,27,14
C=C(CO)CC1CC(O)[C@]2(C)OC3CC4OC5C[C@]6(C)O[C@]7(C)CCC8OC9C[C@]%10(C)OC%11C(C)=CC(=O)OC%11CC%10OC9C[C@@H](C)C8OC7CC6O[C@]5(C)C/C=C\C4OC3CC2O1 (stereo not given in full),2,·,8,2,·,7
CCN1c2nc3ccccn3c(=O)c2CC2(C(=O)N(C)C(=O)N(C)C2=O)C1C (stereo not given),0,98,-6,-5,6,17
COc1ccc(CC2NCC(O)C2OC(C)=O)cc1 (stereo not given),·,·,85*,·,·,·
CC(=O)OC1CC(OC2C(O)CC(OC3C(O)CC(OC4CCC5(C)C(CCC6C5CCC5(C)C(C7=CC(=O)OC7)CCC65O)C4)OC3C)OC2C)OC(C)C1OC1OC(CO)C(O)C(O)C1O (stereo not given),·,·,66*,·,·,·
CCCCn1c(=O)c(C(=O)Nc2cccc(C)c2)c(O)c2ccccc21,-1,·,0,·,·,·

# Compound activity: PubChem BioAssay, several laboratories
